Test results from ChEMBL document CHEMBL5260797, “N-(1-Benzyl-3,5-dimethyl-1H-pyrazol-4-yl)benzamides: Antiproliferative Activity and Effects on mTORC1 and Autophagy” (ACS Med Chem Lett, 2017).

System: MIA PaCa-2
Assay: Antiproliferative activity against human MIA PaCa-2 cells assessed as cell viability measured after 72 hrs by MTT assay
Assay type: functional, cell-based
Conditions: MIA PaCa-2, 72 h
Method in brief: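 MIA PaCa-2 pancreatic cancer cells; EC50 values determined in triplicate.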

EC50	Compound
6.2 µM	CNC(=O)c1cccc(Cn2nc(C)c(NC(=O)c3ccc(COc4cccc(OC)c4)cc3)c2C)c1
4.2 µM	CNC(=O)c1cccc(Cn2nc(C)c(NC(=O)c3ccc(COc4ccc(Cl)cc4)cc3)c2C)c1
6.2 µM	CNC(=O)c1cccc(Cn2nc(C)c(NC(=O)c3ccc(COc4cccc(C)c4)cc3)c2C)c1
2.3 µM	CNC(=O)c1cccc(Cn2nc(C)c(NC(=O)c3ccc(COc4cccc(C(F)(F)F)c4)cc3)c2C)c1
8 µM	CNC(=O)c1cccc(Cn2nc(C)c(NC(=O)c3ccc(COc4ccc(OC)cc4)cc3)c2C)c1

More lines, now with the values behind:

Compound	EC50
Nc1ccn([C@@H]2O[C@H](CO)[C@@H](O)C2(F)F)c(=O)n1 [GEMCITABINE]	0.0015 µM
CNC(=O)c1cccc(Cn2nc(C)c(NC(=O)c3ccc(COc4ccccc4Cl)cc3)c2C)c1	6.3 µM
Cc1nn(Cc2ccccc2)c(C)c1NC(=O)c1ccc(COc2ccccc2)cc1	10 µM
Fc1ccc(CNc2ncnc3ccc(F)cc23)cc1	20 µM
Cc1nn(Cc2cccc(C(=O)N(C)C)c2)c(C)c1NC(=O)c1ccc(COc2ccccc2)cc1	6.4 µM
CCNC(=O)c1cccc(Cn2nc(C)c(NC(=O)c3ccc(COc4ccccc4)cc3)c2C)c1	11 µM
CCN(CC)CCCC(C)Nc1ccnc2cc(Cl)ccc12 (centres undefined) [CHLOROQUINE]	14 µM
Cc1nn(Cc2cccc(C(N)=O)c2)c(C)c1NC(=O)c1ccc(COc2ccccc2)cc1	9.2 µM
Cc1nn(Cc2cccc(C(=O)Nc3ccccc3)c2)c(C)c1NC(=O)c1ccc(COc2ccccc2)cc1	6.4 µM
